Measurements: ChEMBL document CHEMBL5058577, “EUbOPEN Chemogenomics Library 2 (Multiplex)” (2022)

System: HEK-293T
Test: Multiplex assay against HEK293T
Type: toxicity, cell-based
Settings: human
In short: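 Cells stained live at seeding with Hoechst33342, BioTracker Green Microtubule Cytoskeleton Dye, MitoTracker Red and Annexin V Alexa Fluor 680 were imaged on a CQ1 microscope at 37°C and 5% CO2 after compound addition. Their classification by CellPathfinder machine-learning gating ran from Hoechst high-intensity objects versus normal cells, to healthy, pyknosed or fragmented nuclei among normal cells, to mitotic or apoptotic among pyknosed cells. Tubulin, mitochondrial-mass and membrane-permeability phenotypes are per cents of healthy-nucleus cells.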

[1] = 12 h, 1 µM, compound concentration 1 uM, replicate 1
[2] = 12 h, 1 µM, compound concentration 1 uM, replicate 2
[3] = 12 h, 10 µM, compound concentration 10 uM, replicate 1
[4] = 12 h, 10 µM, compound concentration 10 uM, replicate 2
[5] = 24 h, 1 µM, compound concentration 1 uM, replicate 1
[6] = 24 h, 1 µM, compound concentration 1 uM, replicate 2
[7] = 24 h, 10 µM, compound concentration 10 uM, replicate 1
[8] = 24 h, 10 µM, compound concentration 10 uM, replicate 2
[9] = 48 h, 1 µM, compound concentration 1 uM, replicate 1
[10] = 48 h, 1 µM, compound concentration 1 uM, replicate 2
[11] = 48 h, 10 µM, compound concentration 10 uM, replicate 1
[12] = 48 h, 10 µM, compound concentration 10 uM, replicate 2

In the case of COC(c1ccccc1)(c1ccccc1)[C@H](Oc1nc(C)cc(C)n1)C(=O)O [AMBRISENTAN], the “Population Apoptotic (%)” value [1] is reported as 38%, the “Population Fragmented Nuclei (%)” value [1] is reported as 7% and the “Population Healthy Nuclei (%)” value [1] is reported as 75%. For the same compound, the “Population Hoechst High Intensity Objects (%)” value [1] was 6%, the “Population Membrane Permeable-Phenotype (%)” value [1] was 0% and the “Population Mitochondria Different-Phenotype (%)” value [1] was 53%. For the same compound, the “Population Mitotic Cells (%)” value [1] was 61%, the “Population Normal (%)” value [1] was 93% and the “Population Pyknosed Nuclei (%)” value [1] was 16%. For the same compound, the “Population Tubulin-Different-Phenotype (%)” value [1] was 30%, the “Total Cell Count” value [1] was 249 and the “Population Healthy Nuclei (%)” value [2] was 81%. For the same compound, the “Population Hoechst High Intensity Objects (%)” value [2] was 11%, the “Population Mitochondria Different-Phenotype (%)” value [2] was 63% and the “Population Normal (%)” value [2] was 88%. For the same compound, the “Population Pyknosed Nuclei (%)” value [2] was 10%, the “Population Tubulin-Different-Phenotype (%)” value [2] was 23% and the “Total Cell Count” value [2] was 326. The “Population Apoptotic (%)” value [3] was 33%, the “Population Fragmented Nuclei (%)” value [3] was 8% and the “Population Healthy Nuclei (%)” value [3] was 76%. The “Population Hoechst High Intensity Objects (%)” value [3] was 6%, the “Population Membrane Permeable-Phenotype (%)” value [3] was 0% and the “Population Mitochondria Different-Phenotype (%)” value [3] was 47%. The “Population Mitotic Cells (%)” value [3] was 66%, the “Population Normal (%)” value [3] was 93% and the “Population Pyknosed Nuclei (%)” value [3] was 15%. For the same compound, the “Population Tubulin-Different-Phenotype (%)” value [3] was 23%, the “Total Cell Count” value [3] was 383 and the “Population Apoptotic (%)” value [4] was 56%. For the same compound, the “Population Fragmented Nuclei (%)” value [4] was 5%, the “Population Healthy Nuclei (%)” value [4] was 80% and the “Population Hoechst High Intensity Objects (%)” value [4] was 13%. The “Population Mitochondria Different-Phenotype (%)” value [4] was 57%, the “Population Mitotic Cells (%)” value [4] was 43% and the “Population Normal (%)” value [4] was 86%. For the same compound, the “Population Pyknosed Nuclei (%)” value [4] was 14%, the “Population Tubulin-Different-Phenotype (%)” value [4] was 18% and the “Total Cell Count” value [4] was 262. For the same compound, the “Population Apoptotic (%)” value [5] was 37%, the “Population Fragmented Nuclei (%)” value [5] was 9% and the “Population Healthy Nuclei (%)” value [5] was 76%. The “Population Hoechst High Intensity Objects (%)” value [5] was 4%, the “Population Membrane Permeable-Phenotype (%)” value [5] was 1% and the “Population Mitochondria Different-Phenotype (%)” value [5] was 30%. The “Population Mitotic Cells (%)” value [5] was 62%, the “Population Normal (%)” value [5] was 95% and the “Population Pyknosed Nuclei (%)” value [5] was 14%. The “Population Tubulin-Different-Phenotype (%)” value [5] was 19%, the “Total Cell Count” value [5] was 313 and the “Population Apoptotic (%)” value [6] was 43%. The “Population Healthy Nuclei (%)” value [6] was 82%, the “Population Hoechst High Intensity Objects (%)” value [6] was 7% and the “Population Membrane Permeable-Phenotype (%)” value [6] was 0%. For the same compound, the “Population Mitochondria Different-Phenotype (%)” value [6] was 39%, the “Population Mitotic Cells (%)” value [6] was 56% and the “Population Normal (%)” value [6] was 92%. For the same compound, the “Population Pyknosed Nuclei (%)” value [6] was 8%, the “Population Tubulin-Different-Phenotype (%)” value [6] was 16% and the “Total Cell Count” value [6] was 404. The “Population Apoptotic (%)” value [7] was 30%, the “Population Fragmented Nuclei (%)” value [7] was 10% and the “Population Healthy Nuclei (%)” value [7] was 73%. For the same compound, the “Population Hoechst High Intensity Objects (%)” value [7] was 4%, the “Population Membrane Permeable-Phenotype (%)” value [7] was 0% and the “Population Mitochondria Different-Phenotype (%)” value [7] was 34%. For the same compound, the “Population Mitotic Cells (%)” value [7] was 69%, the “Population Normal (%)” value [7] was 95% and the “Population Pyknosed Nuclei (%)” value [7] was 15%. The “Population Tubulin-Different-Phenotype (%)” value [7] was 18%, the “Total Cell Count” value [7] was 441 and the “Population Apoptotic (%)” value [8] was 44%. For the same compound, the “Population Fragmented Nuclei (%)” value [8] was 8%, the “Population Healthy Nuclei (%)” value [8] was 78% and the “Population Hoechst High Intensity Objects (%)” value [8] was 12%. For the same compound, the “Population Mitochondria Different-Phenotype (%)” value [8] was 41%, the “Population Mitotic Cells (%)” value [8] was 55% and the “Population Normal (%)” value [8] was 87%. The “Population Pyknosed Nuclei (%)” value [8] was 12%, the “Population Tubulin-Different-Phenotype (%)” value [8] was 17% and the “Total Cell Count” value [8] was 318. The “Population Apoptotic (%)” value [9] was 27%, the “Population Fragmented Nuclei (%)” value [9] was 17% and the “Population Healthy Nuclei (%)” value [9] was 72%. For the same compound, the “Population Hoechst High Intensity Objects (%)” value [9] was 2%, the “Population Membrane Permeable-Phenotype (%)” value [9] was 3% and the “Population Mitochondria Different-Phenotype (%)” value [9] was 22%. The “Population Mitotic Cells (%)” value [9] was 72%, the “Population Normal (%)” value [9] was 97% and the “Population Pyknosed Nuclei (%)” value [9] was 10%. For the same compound, the “Population Tubulin-Different-Phenotype (%)” value [9] was 13%, the “Total Cell Count” value [9] was 600 and the “Population Apoptotic (%)” value [10] was 40%. The “Population Fragmented Nuclei (%)” value [10] was 12%, the “Population Healthy Nuclei (%)” value [10] was 80% and the “Population Hoechst High Intensity Objects (%)” value [10] was 3%. The “Population Membrane Permeable-Phenotype (%)” value [10] was 0%, the “Population Mitochondria Different-Phenotype (%)” value [10] was 23% and the “Population Mitotic Cells (%)” value [10] was 59%. For the same compound, the “Population Normal (%)” value [10] was 96%, the “Population Pyknosed Nuclei (%)” value [10] was 7% and the “Population Tubulin-Different-Phenotype (%)” value [10] was 10%. The “Total Cell Count” value [10] was 605, the “Population Apoptotic (%)” value [11] was 26% and the “Population Fragmented Nuclei (%)” value [11] was 14%. The “Population Healthy Nuclei (%)” value [11] was 77%, the “Population Hoechst High Intensity Objects (%)” value [11] was 2% and the “Population Membrane Permeable-Phenotype (%)” value [11] was 1%. The “Population Mitochondria Different-Phenotype (%)” value [11] was 18%, the “Population Mitotic Cells (%)” value [11] was 73% and the “Population Normal (%)” value [11] was 97%. For the same compound, the “Population Pyknosed Nuclei (%)” value [11] was 8%, the “Population Tubulin-Different-Phenotype (%)” value [11] was 13% and the “Total Cell Count” value [11] was 711. For the same compound, the “Population Apoptotic (%)” value [12] was 53%, the “Population Healthy Nuclei (%)” value [12] was 79% and the “Population Hoechst High Intensity Objects (%)” value [12] was 7%. The “Population Membrane Permeable-Phenotype (%)” value [12] was 0%, the “Population Mitochondria Different-Phenotype (%)” value [12] was 27% and the “Population Mitotic Cells (%)” value [12] was 46%. The “Population Normal (%)” value [12] was 92%, the “Population Pyknosed Nuclei (%)” value [12] was 5% and the “Population Tubulin-Different-Phenotype (%)” value [12] was 15%. For the same compound, the “Total Cell Count” value [12] was 480.
For CC(F)(F)CN1CCOc2c(nn(-c3ccccc3Cl)c2-c2ccc(Cl)cc2)C1=O, the “Population Apoptotic (%)” value [1] was 29%, the “Population Healthy Nuclei (%)” value [1] was 77% and the “Population Membrane Permeable-Phenotype (%)” value [1] was 0%. The “Population Mitochondria Different-Phenotype (%)” value [1] was 43%, the “Population Mitotic Cells (%)” value [1] was 70% and the “Population Normal (%)” value [1] was 93%. The “Population Pyknosed Nuclei (%)” value [1] was 12%, the “Total Cell Count” value [1] was 397 and the “Population Apoptotic (%)” value [2] was 64%. For the same compound, the “Population Healthy Nuclei (%)” value [2] was 78%, the “Population Mitochondria Different-Phenotype (%)” value [2] was 53% and the “Population Mitotic Cells (%)” value [2] was 35%. For the same compound, the “Population Normal (%)” value [2] was 91%, the “Population Pyknosed Nuclei (%)” value [2] was 16% and the “Total Cell Count” value [2] was 369. The “Population Apoptotic (%)” value [3] was 57%, the “Population Healthy Nuclei (%)” value [3] was 73% and the “Population Membrane Permeable-Phenotype (%)” value [3] was 0%. For the same compound, the “Population Mitochondria Different-Phenotype (%)” value [3] was 78%, the “Population Mitotic Cells (%)” value [3] was 42% and the “Population Normal (%)” value [3] was 89%. For the same compound, the “Population Pyknosed Nuclei (%)” value [3] was 22%, the “Total Cell Count” value [3] was 384 and the “Population Apoptotic (%)” value [4] was 43%. For the same compound, the “Population Healthy Nuclei (%)” value [4] was 75%, the “Population Mitochondria Different-Phenotype (%)” value [4] was 84% and the “Population Mitotic Cells (%)” value [4] was 56%. For the same compound, the “Population Normal (%)” value [4] was 94%, the “Population Pyknosed Nuclei (%)” value [4] was 18% and the “Total Cell Count” value [4] was 397. The “Population Apoptotic (%)” value [5] was 25%, the “Population Healthy Nuclei (%)” value [5] was 79% and the “Population Membrane Permeable-Phenotype (%)” value [5] was 0%. The “Population Mitochondria Different-Phenotype (%)” value [5] was 22%, the “Population Mitotic Cells (%)” value [5] was 74% and the “Population Normal (%)” value [5] was 97%. The “Population Pyknosed Nuclei (%)” value [5] was 11%, the “Total Cell Count” value [5] was 568 and the “Population Apoptotic (%)” value [6] was 43%. For the same compound, the “Population Healthy Nuclei (%)” value [6] was 84%, the “Population Mitochondria Different-Phenotype (%)” value [6] was 31% and the “Population Mitotic Cells (%)” value [6] was 56%. For the same compound, the “Population Normal (%)” value [6] was 93%, the “Population Pyknosed Nuclei (%)” value [6] was 8% and the “Total Cell Count” value [6] was 478. The “Population Apoptotic (%)” value [7] was 57%, the “Population Healthy Nuclei (%)” value [7] was 76% and the “Population Membrane Permeable-Phenotype (%)” value [7] was 0%. For the same compound, the “Population Mitochondria Different-Phenotype (%)” value [7] was 71%, the “Population Mitotic Cells (%)” value [7] was 42% and the “Population Normal (%)” value [7] was 92%. The “Population Pyknosed Nuclei (%)” value [7] was 15%, the “Total Cell Count” value [7] was 450 and the “Population Apoptotic (%)” value [8] was 41%. The “Population Healthy Nuclei (%)” value [8] was 80%, the “Population Mitochondria Different-Phenotype (%)” value [8] was 79% and the “Population Mitotic Cells (%)” value [8] was 58%. For the same compound, the “Population Normal (%)” value [8] was 94%, the “Total Cell Count” value [8] was 477 and the “Population Apoptotic (%)” value [9] was 22%. The “Population Healthy Nuclei (%)” value [9] was 77%, the “Population Membrane Permeable-Phenotype (%)” value [9] was 1% and the “Population Mitochondria Different-Phenotype (%)” value [9] was 14%. The “Population Mitotic Cells (%)” value [9] was 77%, the “Population Normal (%)” value [9] was 99% and the “Population Pyknosed Nuclei (%)” value [9] was 7%. For the same compound, the “Total Cell Count” value [9] was 1015, the “Population Apoptotic (%)” value [10] was 25% and the “Population Healthy Nuclei (%)” value [10] was 79%. For the same compound, the “Population Mitochondria Different-Phenotype (%)” value [10] was 23%, the “Population Mitotic Cells (%)” value [10] was 74% and the “Population Normal (%)” value [10] was 97%. The “Total Cell Count” value [10] was 734, the “Population Apoptotic (%)” value [11] was 55% and the “Population Healthy Nuclei (%)” value [11] was 74%. For the same compound, the “Population Membrane Permeable-Phenotype (%)” value [11] was 0%, the “Population Mitochondria Different-Phenotype (%)” value [11] was 62% and the “Population Mitotic Cells (%)” value [11] was 44%. The “Population Normal (%)” value [11] was 93%, the “Total Cell Count” value [11] was 540 and the “Population Apoptotic (%)” value [12] was 35%. For the same compound, the “Population Healthy Nuclei (%)” value [12] was 78%, the “Population Mitochondria Different-Phenotype (%)” value [12] was 68% and the “Population Mitotic Cells (%)” value [12] was 65%. For the same compound, the “Population Pyknosed Nuclei (%)” value [12] was 11% and the “Total Cell Count” value [12] was 558.
